The values below come from ChEMBL document CHEMBL1145336, “1-aryl-3-(4-pyridine-2-ylpiperazin-1-yl)propan-1-one oximes as potent dopamine D4 receptor agonists for the treatment of erectile dysfunction” (J Med Chem, 2006).

Assay [1] has as its target T1, D(2) dopamine receptor (Homo sapiens, UniProt P14416). Kind of assay: Antagonist activity at human recombinant D2 receptor expressed in HEK293 cells by FLIPR assay. The class given is functional, cell-based.
The target of assay [2] is T2, D(4) dopamine receptor (Homo sapiens, UniProt P21917).
T2 sequence (P21917 whole entry): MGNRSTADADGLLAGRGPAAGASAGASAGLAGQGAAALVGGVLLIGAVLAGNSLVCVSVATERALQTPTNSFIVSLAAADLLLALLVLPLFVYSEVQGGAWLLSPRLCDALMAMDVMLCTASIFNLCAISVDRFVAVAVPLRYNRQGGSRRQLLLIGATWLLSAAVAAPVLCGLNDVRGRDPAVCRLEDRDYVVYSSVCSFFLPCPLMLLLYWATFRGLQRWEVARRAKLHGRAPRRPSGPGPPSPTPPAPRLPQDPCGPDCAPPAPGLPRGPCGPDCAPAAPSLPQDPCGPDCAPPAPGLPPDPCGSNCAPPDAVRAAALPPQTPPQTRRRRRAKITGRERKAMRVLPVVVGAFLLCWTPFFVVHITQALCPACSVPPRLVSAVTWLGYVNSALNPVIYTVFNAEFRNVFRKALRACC
Kind of assay: Displacement of [3H]A-369508 from human recombinant D4.4 receptor expressed in HEK293 cell membrane. The class given is cell membranes. Summed up:
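Competition binding against the D4-selective agonist radioligand [3H]-A-369508, using membranes from HEK-293 cells engineered to express human D4.4. Mean values (SEM, n ≥ 4).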
A general note: In a radioligand displacement assay an active substance lowers the binding of a labelled ligand.

In assay [3] the target is T1, D(2) dopamine receptor. Kind of assay: Displacement of [125I]PIPAT from human recombinant D2L receptor expressed in HEK293 cells.
Assay [4] concerns the target T2, D(4) dopamine receptor. Kind of assay: Activity at human recombinant D4.4 receptor expressed in HEK293 cells by FLIPR assay. The class given is functional, cell-based.
The target of assay [5] is T1, D(2) dopamine receptor. Kind of assay: Agonist activity at human recombinant D2 receptor expressed in HEK293 cells by FLIPR assay. It is filed as functional, cell-based. A digest of the protocol: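 Calcium flux (FLIPR) in HEK-293 cells coexpressing recombinant human D2L with chimeric Gqo5. Efficacy is the maximal response relative to 10 µM dopamine (100%). EC50 is the concentration giving half-maximal stimulation. Values are means (SEM, n ≥ 3).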

Assay [6] deals with Rattus norvegicus. Kind of assay: Activity against penile erection in Wistar rat at 0.3 umol/kg, sc. It is filed as functional. Summed up: (§1)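 Male Wistar rats, dosed subcutaneously, were weighed and adapted to a red-lit testing room for 60 min; experiments ran between 9:00 a.m. and 3:00 p.m. Erections were counted by direct observation for 60 min after dosing. The share of animals with one or more erections was reported as incidence (percent), n = 8-30 rats.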

In assay [7] the test system is Rattus norvegicus. Kind of assay: Inhibition of (E)-1-(4-chlorophenyl)-3-(4-pyridin-2-ylpiperazin-1-yl)propan-1-one O-methyloxime-induced erectogenic effect in Wistar rat at 10 umol/kg, ip. It is filed as functional, organism-based.
Assay [8] relates to Rattus norvegicus. Kind of assay: Activity against penile erection in Wistar rat at 0.1 umol/kg, sc. It is filed as functional. A digest of the protocol: as §1

Calls of active or inactive are those of the source. No cut-off for these calls is given here.

T1 sequence (P14416 whole entry): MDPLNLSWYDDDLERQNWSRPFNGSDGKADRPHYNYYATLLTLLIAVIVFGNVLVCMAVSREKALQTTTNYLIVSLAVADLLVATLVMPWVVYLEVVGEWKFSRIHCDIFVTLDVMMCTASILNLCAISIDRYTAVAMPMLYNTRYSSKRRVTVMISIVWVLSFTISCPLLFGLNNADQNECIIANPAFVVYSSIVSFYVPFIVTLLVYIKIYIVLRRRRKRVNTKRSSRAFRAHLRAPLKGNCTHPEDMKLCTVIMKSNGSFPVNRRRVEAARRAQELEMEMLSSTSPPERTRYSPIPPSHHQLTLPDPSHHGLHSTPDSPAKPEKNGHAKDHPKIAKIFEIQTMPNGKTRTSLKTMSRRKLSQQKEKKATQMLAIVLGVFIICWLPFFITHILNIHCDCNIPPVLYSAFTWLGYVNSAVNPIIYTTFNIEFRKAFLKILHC

A word on the IC50: it is the concentration that gives 50% inhibition. By Ki is commonly meant the equilibrium dissociation constant of an inhibitor or competing ligand from its target. In general, EC50 refers to the midpoint of the concentration-response curve. On to `CO/N=C(/CCN1CCN(c2ccccn2)CC1)c1cccc(C#N)c1`, for which the IC50 on D(2) dopamine receptor [1] was over 10 µM. Also, the Ki worked out at 0.0201 µM on D(4) dopamine receptor [2] and 0.125 µM on D(2) dopamine receptor [3]. Further, the results for the EC50 on D(4) dopamine receptor [4] and on D(2) dopamine receptor [5] were 0.0275 µM and over 10 µM, respectively.

Regarding `CO/N=C(/CCN1CCN(c2ccccn2)CC1)c1cccc(C)c1`, the IC50 at D(2) dopamine receptor [1] is over 10 µM. For the same compound, the results for the Ki at D(4) dopamine receptor [2] and on D(2) dopamine receptor [3] were 0.0321 µM and 0.068 µM, respectively. The figures for the EC50 on D(4) dopamine receptor [4] and on D(2) dopamine receptor [5] were 0.061 µM and over 10 µM, respectively.

`CO/N=C(\CN1CCN(c2ccccn2)CC1)c1ccc(F)cc1`: the IC50 at D(2) dopamine receptor [1] is over 10 µM. The Ki on D(4) dopamine receptor [2] was 2.05 µM; on D(2) dopamine receptor [3], 2.53 µM. Besides, the Activity in the assay on Rattus norvegicus [6] amounted to 77%. The EC50 is 0.0438 µM on D(4) dopamine receptor [4] and over 10 µM on D(2) dopamine receptor [5].

As to `CO/N=C(\CCN1CCC(c2ccccn2)CC1)c1ccc(Cl)cc1`, at D(2) dopamine receptor [1], the IC50 was over 10 µM. In addition, the Ki was found to be 0.134 µM at D(4) dopamine receptor [2] and 0.0253 µM at D(2) dopamine receptor [3]. The EC50 at D(4) dopamine receptor [4] is 0.195 µM; at D(2) dopamine receptor [5] it was over 10 µM.

`CO/N=C(/CCN1CCN(c2ccccn2)CC1)c1ccc(Cl)c(C)c1`: the IC50 at D(2) dopamine receptor [1] is over 10 µM. The Ki is 0.0116 µM on D(4) dopamine receptor [2] and 0.0609 µM at D(2) dopamine receptor [3]. Further, the values for the 50% effective concentration (EC50) at D(4) dopamine receptor [4] and at D(2) dopamine receptor [5] were 0.098 µM and over 10 µM, respectively.

In the case of `CO/N=C(\CCN1CCN(c2ccccn2)CC1)c1ccc(F)cc1`, the IC50 on D(2) dopamine receptor [1] was over 10 µM. Further, the Ki on D(4) dopamine receptor [2] amounted to 0.0142 µM; at D(2) dopamine receptor [3], 0.168 µM. Besides, the Activity in the assay with Rattus norvegicus [6] was found to be 50%. Besides, the EC50 on D(4) dopamine receptor [4] is 0.0488 µM; at D(2) dopamine receptor [5], over 10 µM.

As for `O=c1[nH]c2ccccc2n1CCCN1CCC(n2c(=O)[nH]c3cc(Cl)ccc32)CC1`, the result with Rattus norvegicus [7] was inactive.

`CO/N=C(\c1ccc(Cl)cc1)C(O)CN1CCN(c2ccccn2)CC1` (stereo not drawn): the IC50 at D(2) dopamine receptor [1] was over 10 µM. For the same compound, the Ki on D(4) dopamine receptor [2] stood at 0.113 µM; on D(2) dopamine receptor [3], 0.995 µM. For the same compound, the EC50 at D(4) dopamine receptor [4] is 0.046 µM; at D(2) dopamine receptor [5], over 10 µM.

For the compound `CN1CCc2cccc3c2[C@H]1Cc1ccc(O)c(O)c1-3` [APOMORPHINE], the Activity in the assay with Rattus norvegicus [8] amounted to 85%.

Turning to `CO/N=C(/c1ccc(Cl)cc1)C(O)CN1CCN(c2ccccn2)CC1` (stereo not drawn), the IC50 on D(2) dopamine receptor [1] is over 10 µM. In addition, the Ki stood at 0.15 µM on D(4) dopamine receptor [2] and 0.368 µM at D(2) dopamine receptor [3]. In addition, the values for the EC50 on D(4) dopamine receptor [4] and at D(2) dopamine receptor [5] were 0.0226 µM and over 10 µM, respectively.

In the case of `CO/N=C(\CCN1CCN(c2ccccn2)CC1)c1cccc(Cl)c1`, at D(2) dopamine receptor [1], the IC50 is over 10 µM. In addition, the Ki was found to be 0.0135 µM on D(4) dopamine receptor [2] and 0.0987 µM on D(2) dopamine receptor [3]. In addition, the EC50 was 0.0889 µM at D(4) dopamine receptor [4] and over 10 µM on D(2) dopamine receptor [5].

As for `CO/N=C(\CCN1CCN(c2ccccn2)CC1)c1ccccc1`, the IC50 on D(2) dopamine receptor [1] was over 10 µM. The Ki at D(4) dopamine receptor [2] was found to be 0.0228 µM; on D(2) dopamine receptor [3], 0.172 µM. The same compound registered an Activity in the assay on Rattus norvegicus [8] of 77%. The results for the EC50 on D(4) dopamine receptor [4] and on D(2) dopamine receptor [5] were 0.032 µM and over 10 µM, respectively.

With `CO/N=C(/CCN1CCN(c2ccccn2)CC1)c1cccnc1`, the IC50 at D(2) dopamine receptor [1] is over 10 µM. For the same compound, the Ki is 0.13 µM on D(4) dopamine receptor [2] and 1.82 µM on D(2) dopamine receptor [3]. In addition, the EC50 is 0.0333 µM at D(4) dopamine receptor [4] and over 10 µM on D(2) dopamine receptor [5].

As for `Cc1cccc(C(=O)NCN2CCN(c3ccccc3C#N)CC2)c1` [PD-168,077], the IC50 on D(2) dopamine receptor [1] is over 10 µM. The same compound had an Activity in the assay with Rattus norvegicus [6] of 79%. Moreover, the EC50 at D(2) dopamine receptor [5] is over 10 µM.

In the case of `CO/N=C(/CCN1CCC(c2ccccn2)CC1)c1ccc(Cl)cc1`, the IC50 on D(2) dopamine receptor [1] is over 10 µM. Besides, the figures for the Ki on D(4) dopamine receptor [2] and at D(2) dopamine receptor [3] were 0.09 µM and 0.0194 µM, respectively. Further, the EC50 on D(4) dopamine receptor [4] and on D(2) dopamine receptor [5] was over 10 µM in each case.

For the compound `CO/N=C(/CCN1CCN(c2ccccn2)CC1)c1ccc(F)cc1`, the IC50 on D(2) dopamine receptor [1] is over 10 µM. Moreover, the Ki on D(4) dopamine receptor [2] is 0.0533 µM; on D(2) dopamine receptor [3], 0.221 µM. Further, the EC50 on D(4) dopamine receptor [4] was 0.0136 µM; on D(2) dopamine receptor [5] it was over 10 µM.
